The values below come from ChEMBL document CHEMBL5661979, “Pharmacological inhibition of BMK1 suppresses tumor growth through promyelocytic leukemia protein” (Cancer Cell, 2010).

Data set [1] concerns the target MAP/microtubule affinity-regulating kinase 3 (Homo sapiens, UniProt P27448). Put plainly: Inhibition of MARK3 in human HeLa cells lysate at 2 uM pre incubated for 15 mins followed by ADP acyl phosphate probe addition and measured after 10 mins by LC-MS/MS analysis relative to control. The format is subcellular. The note with it: time 25.0 min.
Data set [2] is described as follows: Inhibition of NEK6/7 in human HeLa cells lysate at 10 uM pre incubated for 15 mins followed by ATP acyl phosphate probe addition and measured after 10 mins by LC-MS/MS analysis relative to control. As to conditions: 25 min, condition cancer.
The target in data set [3] is T1, Phosphatidylinositol 4-kinase beta (Homo sapiens, UniProt Q9UBF8). Put plainly: Inhibition of PIK4CB in human HeLa cells lysate pre incubated for 15 mins followed by ADP acyl phosphate probe addition and measured after 10 mins by LC-MS/MS analysis. The format is subcellular.
Target sequence in this assay (Q9UBF8 whole entry): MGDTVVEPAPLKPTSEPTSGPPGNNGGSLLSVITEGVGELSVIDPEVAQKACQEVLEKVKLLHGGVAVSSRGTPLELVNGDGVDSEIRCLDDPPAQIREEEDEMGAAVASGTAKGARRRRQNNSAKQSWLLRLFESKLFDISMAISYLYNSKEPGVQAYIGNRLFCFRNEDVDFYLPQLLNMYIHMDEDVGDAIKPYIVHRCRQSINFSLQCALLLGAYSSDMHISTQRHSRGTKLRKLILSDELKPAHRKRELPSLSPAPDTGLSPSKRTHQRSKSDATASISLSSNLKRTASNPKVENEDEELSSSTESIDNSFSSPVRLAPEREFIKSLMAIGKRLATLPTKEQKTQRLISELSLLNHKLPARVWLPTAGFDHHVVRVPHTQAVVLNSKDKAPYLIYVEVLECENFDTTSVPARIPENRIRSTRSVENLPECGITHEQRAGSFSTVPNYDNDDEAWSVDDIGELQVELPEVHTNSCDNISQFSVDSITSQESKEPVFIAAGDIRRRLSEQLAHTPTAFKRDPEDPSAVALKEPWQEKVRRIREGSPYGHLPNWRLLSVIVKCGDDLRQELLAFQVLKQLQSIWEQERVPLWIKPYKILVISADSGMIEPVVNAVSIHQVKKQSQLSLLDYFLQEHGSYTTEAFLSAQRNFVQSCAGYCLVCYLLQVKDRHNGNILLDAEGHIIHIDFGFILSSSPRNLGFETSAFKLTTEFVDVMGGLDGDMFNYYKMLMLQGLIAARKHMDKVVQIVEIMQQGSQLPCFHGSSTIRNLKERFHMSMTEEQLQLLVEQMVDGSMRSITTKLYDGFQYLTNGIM
Data set [4] has as its target T2, Phosphatidylinositol 5-phosphate 4-kinase type-2 alpha (Homo sapiens) (UniProt P48426).
T2 sequence (whole entry): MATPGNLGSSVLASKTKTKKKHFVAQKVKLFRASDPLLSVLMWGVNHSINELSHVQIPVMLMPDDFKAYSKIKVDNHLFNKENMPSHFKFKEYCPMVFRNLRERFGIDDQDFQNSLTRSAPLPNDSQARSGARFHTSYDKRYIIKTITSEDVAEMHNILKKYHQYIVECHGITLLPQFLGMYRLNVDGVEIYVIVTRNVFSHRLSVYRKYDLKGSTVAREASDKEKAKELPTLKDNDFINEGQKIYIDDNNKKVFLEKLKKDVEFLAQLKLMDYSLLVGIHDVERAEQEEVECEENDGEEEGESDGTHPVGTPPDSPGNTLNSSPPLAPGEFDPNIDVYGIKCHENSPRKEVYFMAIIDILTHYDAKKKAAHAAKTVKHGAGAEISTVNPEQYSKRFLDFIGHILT
Put plainly: Inhibition of PIP5K2A LIP1 site in human HeLa cells lysate at 2 uM pre incubated for 15 mins followed by ADP acyl phosphate probe addition and measured after 10 mins by LC-MS/MS analysis relative to control. Type of data set: subcellular. As to conditions: time 25.0 min.

Data set [5] concerns the target Serine/threonine-protein kinase Chk2 (Homo sapiens, UniProt O96017). Put plainly: Inhibition of CHK2 in human HeLa cells lysate at 2 uM pre incubated for 15 mins followed by ADP acyl phosphate probe addition and measured after 10 mins by LC-MS/MS analysis relative to control. The format is subcellular. As to conditions: time 25.0 min.
Data set [6] concerns the target Aurora kinase A (Homo sapiens, UniProt O14965). As to the kind of experiment: Inhibition of AURA in human HeLa cells lysate pre incubated for 15 mins followed by ATP acyl phosphate probe addition and measured after 10 mins by LC-MS/MS analysis. The format is subcellular. In outline: (§1)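 KiNativ-type profiling in HeLa lysate (5 mg/mL total protein). Lysate preincubated 15 min with inhibitor at 50, 10, 2, 0.8 or 0 μM, then ATP or ADP acylphosphate probe added (5 μM final) for 10 min. Reaction stopped with urea and analysed by targeted MS, using up to four fragment ions per kinase peptide-probe conjugate. % inhibition calculated against untreated lysate. Duplicate reactions.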

Data set [7] has as its target Eukaryotic elongation factor 2 kinase (Homo sapiens) (UniProt O00418). Put plainly: Inhibition of EEF2K in human HeLa cells lysate at 2 uM pre incubated for 15 mins followed by ATP acyl phosphate probe addition and measured after 10 mins by LC-MS/MS analysis relative to control. Type of data set: subcellular. The note with it: time 25.0 min.
Data set [8] can be described thus: Oral bioavailability in Sprague-Dawley rat at 2 mg/kg measured up to 8 hrs by LC-MS/MS analysis. The format is ADME, organism-based. As to conditions: in vivo.
The target of data set [9] is T3, Phosphorylase b kinase gamma catalytic chain, liver/testis isoform (Homo sapiens) (UniProt P15735).
T3 sequence (whole entry): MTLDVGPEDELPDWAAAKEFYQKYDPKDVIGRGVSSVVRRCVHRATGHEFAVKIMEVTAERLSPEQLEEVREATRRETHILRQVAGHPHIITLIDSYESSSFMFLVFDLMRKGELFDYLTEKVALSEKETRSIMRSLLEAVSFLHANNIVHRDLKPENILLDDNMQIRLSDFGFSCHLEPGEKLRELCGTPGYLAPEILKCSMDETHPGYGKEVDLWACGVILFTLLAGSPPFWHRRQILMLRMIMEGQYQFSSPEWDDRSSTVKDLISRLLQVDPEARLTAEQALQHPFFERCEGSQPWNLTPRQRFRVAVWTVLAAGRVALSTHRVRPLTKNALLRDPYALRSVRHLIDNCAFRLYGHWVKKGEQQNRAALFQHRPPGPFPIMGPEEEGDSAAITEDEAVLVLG
As to the kind of experiment: Inhibition of PHKg2 in human HeLa cells lysate at 50 uM pre incubated for 15 mins followed by ATP acyl phosphate probe addition and measured after 10 mins by LC-MS/MS analysis relative to control. Type of data set: subcellular. The note with it: time 25.0 min.

For data set [10], the target named is AMPK alpha1/alpha2 (Homo sapiens, UniProt P54646+Q13131). Put plainly: Inhibition of AMPKalpha1/2 in human HeLa cells lysate pre incubated for 15 mins followed by ATP acyl phosphate probe addition and measured after 10 mins by LC-MS/MS analysis. The format is subcellular. In outline: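 HeLa cell lysates (5 mg/mL total protein) were preincubated with inhibitor at 0, 0.8, 2, 10 or 50 μM for 15 min. ATP or ADP acylphosphate probe was then added (5 μM final) for 10 min, and reactions were stopped with urea. Up to four fragment ions per kinase probe-peptide were quantified by targeted MS. % inhibition was taken relative to untreated lysate. Run in duplicate.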

For data set [11], the target named is T4, Cyclin-dependent kinase 9 (Homo sapiens, UniProt P50750). Put plainly: Inhibition of CDK9 in human HeLa cells lysate at 50 uM pre incubated for 15 mins followed by ATP acyl phosphate probe addition and measured after 10 mins by LC-MS/MS analysis relative to control. The format is subcellular. As to conditions: time 25.0 min. The method, boiled down: (§2)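 KiNativ profiling in HeLa lysate (5 mg/mL total protein). Lysate incubated 15 min with inhibitor at 50, 10, 2, 0.8 or 0 μM. ATP or ADP acylphosphate probe then added (5 μM final) and reacted 10 min. Reaction stopped with urea and analysed by targeted MS, using up to four fragment ions per kinase peptide-probe conjugate. % inhibition taken against untreated lysate. Run in duplicate.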

For data set [12], the target named is T1, Phosphatidylinositol 4-kinase beta. As to the kind of experiment: Inhibition of PIK4CB in human HeLa cells lysate at 50 uM pre incubated for 15 mins followed by ATP acyl phosphate probe addition and measured after 10 mins by LC-MS/MS analysis relative to control. The format is subcellular. As to conditions: time 25.0 min.
The nature of data set [13]: Toxicity in C57Bl/6 mouse assessed as effect on urea nitrogen level at 50 mg/kg, ip for 14 days (reference value: 22 mg/dl). As to conditions: in vivo, 336 h, time 14 day. Type of data set: organism-based.
For data set [14], the target named is Calcium/calmodulin-dependent protein kinase type 1D (Homo sapiens, UniProt Q8IU85). Put plainly: Inhibition of CAMK1d in human HeLa cells lysate at 2 uM pre incubated for 15 mins followed by ADP acyl phosphate probe addition and measured after 10 mins by LC-MS/MS analysis relative to control. The format is subcellular. The note with it: time 25.0 min. In outline:
as §1

Data set [15] deals with Tyrosine-protein kinase JAK1 (Homo sapiens, UniProt P23458). Put plainly: Inhibition of JAK1 domain 2 in human HeLa cells lysate pre incubated for 15 mins followed by ATP acyl phosphate probe addition and measured after 10 mins by LC-MS/MS analysis. The format is subcellular.
The target of data set [16] is T4, Cyclin-dependent kinase 9. As to the kind of experiment: Inhibition of CDK9 in human HeLa cells lysate pre incubated for 15 mins followed by ADP acyl phosphate probe addition and measured after 10 mins by LC-MS/MS analysis. The format is subcellular. The method, boiled down:
as §2

T4 sequence (P50750 whole entry, the tested form may be a part): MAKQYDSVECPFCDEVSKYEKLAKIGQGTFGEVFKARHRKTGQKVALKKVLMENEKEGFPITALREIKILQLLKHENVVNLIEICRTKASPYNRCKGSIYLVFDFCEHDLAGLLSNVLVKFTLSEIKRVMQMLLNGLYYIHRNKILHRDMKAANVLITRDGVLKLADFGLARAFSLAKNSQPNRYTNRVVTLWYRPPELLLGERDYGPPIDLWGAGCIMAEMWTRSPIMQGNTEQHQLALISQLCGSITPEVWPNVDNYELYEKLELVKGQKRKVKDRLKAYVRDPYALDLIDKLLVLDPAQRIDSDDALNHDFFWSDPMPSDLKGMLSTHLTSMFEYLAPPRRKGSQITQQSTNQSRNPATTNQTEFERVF
Sequence of Tyrosine-protein kinase JAK1 (P23458 whole entry, the tested form may be a part): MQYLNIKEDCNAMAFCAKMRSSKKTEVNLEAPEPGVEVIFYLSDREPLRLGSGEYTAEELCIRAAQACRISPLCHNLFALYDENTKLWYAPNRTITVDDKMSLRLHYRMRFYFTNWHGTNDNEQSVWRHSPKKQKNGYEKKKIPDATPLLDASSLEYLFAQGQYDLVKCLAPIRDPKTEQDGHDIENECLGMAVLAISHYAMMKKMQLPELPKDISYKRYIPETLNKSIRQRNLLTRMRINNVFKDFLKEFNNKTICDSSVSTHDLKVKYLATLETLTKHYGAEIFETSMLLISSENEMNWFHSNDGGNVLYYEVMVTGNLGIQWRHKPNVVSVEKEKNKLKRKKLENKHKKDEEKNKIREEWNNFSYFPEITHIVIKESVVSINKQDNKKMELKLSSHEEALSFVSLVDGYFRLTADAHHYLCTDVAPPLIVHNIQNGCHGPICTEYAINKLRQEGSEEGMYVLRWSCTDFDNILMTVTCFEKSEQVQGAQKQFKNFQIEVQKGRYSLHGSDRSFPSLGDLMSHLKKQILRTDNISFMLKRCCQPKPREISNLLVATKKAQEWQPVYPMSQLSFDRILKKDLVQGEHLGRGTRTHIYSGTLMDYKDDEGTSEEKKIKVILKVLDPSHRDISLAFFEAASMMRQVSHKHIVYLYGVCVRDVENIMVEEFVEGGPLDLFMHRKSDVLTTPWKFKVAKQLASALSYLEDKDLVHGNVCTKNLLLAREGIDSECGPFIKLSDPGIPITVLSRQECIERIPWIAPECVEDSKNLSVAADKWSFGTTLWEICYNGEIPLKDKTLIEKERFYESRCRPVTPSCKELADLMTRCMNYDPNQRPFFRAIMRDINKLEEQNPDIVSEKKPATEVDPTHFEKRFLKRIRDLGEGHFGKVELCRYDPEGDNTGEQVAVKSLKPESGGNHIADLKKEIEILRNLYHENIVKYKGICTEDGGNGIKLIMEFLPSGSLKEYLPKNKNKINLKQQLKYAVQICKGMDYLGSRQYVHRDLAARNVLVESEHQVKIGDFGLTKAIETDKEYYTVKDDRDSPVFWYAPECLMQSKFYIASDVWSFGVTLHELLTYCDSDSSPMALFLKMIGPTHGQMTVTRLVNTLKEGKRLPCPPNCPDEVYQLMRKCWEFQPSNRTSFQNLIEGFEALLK
Sequence of Eukaryotic elongation factor 2 kinase (Homo sapiens) (O00418 whole entry): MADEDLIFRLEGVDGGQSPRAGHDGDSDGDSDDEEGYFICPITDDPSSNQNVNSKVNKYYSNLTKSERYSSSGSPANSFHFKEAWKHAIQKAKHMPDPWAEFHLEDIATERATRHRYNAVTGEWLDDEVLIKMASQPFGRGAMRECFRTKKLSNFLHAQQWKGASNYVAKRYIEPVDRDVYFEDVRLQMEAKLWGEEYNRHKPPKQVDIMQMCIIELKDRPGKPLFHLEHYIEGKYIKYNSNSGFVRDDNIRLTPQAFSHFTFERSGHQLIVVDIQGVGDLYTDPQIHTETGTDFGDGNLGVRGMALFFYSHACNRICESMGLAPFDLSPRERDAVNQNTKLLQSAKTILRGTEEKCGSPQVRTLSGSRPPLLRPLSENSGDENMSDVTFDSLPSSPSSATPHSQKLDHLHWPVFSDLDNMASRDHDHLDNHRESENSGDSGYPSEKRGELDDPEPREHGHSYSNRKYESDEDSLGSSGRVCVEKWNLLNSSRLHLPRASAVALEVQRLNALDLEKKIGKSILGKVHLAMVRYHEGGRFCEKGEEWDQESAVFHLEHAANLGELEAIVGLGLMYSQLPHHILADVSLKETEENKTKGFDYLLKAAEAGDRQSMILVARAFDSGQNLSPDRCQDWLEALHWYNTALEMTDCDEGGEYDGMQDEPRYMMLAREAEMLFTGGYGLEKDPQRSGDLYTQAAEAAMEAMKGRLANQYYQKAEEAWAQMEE
Sequence of Calcium/calmodulin-dependent protein kinase type 1D (Q8IU85 whole entry, looked up): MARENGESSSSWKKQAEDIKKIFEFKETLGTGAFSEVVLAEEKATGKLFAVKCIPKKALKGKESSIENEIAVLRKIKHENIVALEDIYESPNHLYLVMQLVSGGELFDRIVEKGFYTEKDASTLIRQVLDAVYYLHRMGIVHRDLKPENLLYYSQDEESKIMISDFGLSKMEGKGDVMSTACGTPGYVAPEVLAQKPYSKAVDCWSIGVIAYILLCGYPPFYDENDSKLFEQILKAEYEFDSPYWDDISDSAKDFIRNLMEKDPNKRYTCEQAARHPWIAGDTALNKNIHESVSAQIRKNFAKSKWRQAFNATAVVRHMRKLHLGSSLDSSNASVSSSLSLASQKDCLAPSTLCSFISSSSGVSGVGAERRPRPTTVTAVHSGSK
Sequence of Aurora kinase A (O14965 whole entry, the tested form may be a part): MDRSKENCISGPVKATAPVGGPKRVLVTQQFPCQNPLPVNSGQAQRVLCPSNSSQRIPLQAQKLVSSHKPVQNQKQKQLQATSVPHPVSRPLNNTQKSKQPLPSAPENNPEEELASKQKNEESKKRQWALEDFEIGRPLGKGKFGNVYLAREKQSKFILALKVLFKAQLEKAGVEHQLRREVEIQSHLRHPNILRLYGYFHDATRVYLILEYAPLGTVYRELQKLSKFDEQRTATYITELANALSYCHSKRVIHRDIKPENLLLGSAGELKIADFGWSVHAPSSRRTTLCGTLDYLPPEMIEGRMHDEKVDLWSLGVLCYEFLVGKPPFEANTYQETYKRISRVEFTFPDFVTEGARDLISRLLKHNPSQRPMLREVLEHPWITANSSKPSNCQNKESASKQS
Sequence of Serine/threonine-protein kinase Chk2 (O96017 whole entry): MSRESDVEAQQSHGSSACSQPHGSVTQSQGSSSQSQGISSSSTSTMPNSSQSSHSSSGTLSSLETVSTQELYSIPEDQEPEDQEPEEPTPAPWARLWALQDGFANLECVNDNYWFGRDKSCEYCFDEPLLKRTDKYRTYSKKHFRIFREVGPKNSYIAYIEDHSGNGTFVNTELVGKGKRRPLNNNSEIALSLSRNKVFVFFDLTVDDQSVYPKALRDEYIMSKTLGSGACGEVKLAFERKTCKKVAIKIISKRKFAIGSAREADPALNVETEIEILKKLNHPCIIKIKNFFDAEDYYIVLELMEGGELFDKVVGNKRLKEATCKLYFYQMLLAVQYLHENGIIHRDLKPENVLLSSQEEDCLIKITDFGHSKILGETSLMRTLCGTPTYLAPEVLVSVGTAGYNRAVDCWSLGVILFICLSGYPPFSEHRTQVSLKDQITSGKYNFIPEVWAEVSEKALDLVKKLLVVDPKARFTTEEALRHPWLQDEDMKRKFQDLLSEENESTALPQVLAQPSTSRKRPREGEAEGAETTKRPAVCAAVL

Take `CCOc1cc(N2CCC(O)CC2)ccc1Nc1ncc2c(n1)N(C)c1ccccc1C(=O)N2C`: the inhibition – broadly, the change of the read-out against control, counted positive when it falls – in data set [1] was -3.4%; in data set [4], 3.5%; in data set [5], 7.6%; in data set [7], 1.5%; in [9] it was 8.5%; in data set [11] it was -0.3%. Further, the inhibition in [12] came to 52.2%; in data set [14], 4.7%. Also, the inhibition at 10 µM in [2] was -10.7%. Also, the IC50 in data set [3], in data set [6], in data set [10], in data set [15] and in [16] was over 50 µM each time. Also, in [8], the bioavailability – broadly, dose-corrected exposure relative to a reference, in per cent – came to 69%. Further, the Activity in [13] was 31 mg/dL.
